Measured values as given in ChEMBL document CHEMBL1150633, “In vitro cytotoxic activity of phenanthroindolizidine alkaloids from Cynanchum vincetoxicum and Tylophora tanakae against drug-sensitive and multidrug-resistant cancer cells” (J Nat Prod, 2002).

Tests used:
[1] = Cytotoxicity against multidrug-resistant human KBV1 cells by MTS/PMS assay; type: functional, cell-based; settings: KB-V1
How it was run: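 Mycoplasma-free KB-V1 carcinoma cells, selected from KB-3-1 for vinblastine resistance and obtained from the NCI Laboratory of Cell Biology. They show a full multidrug-resistance phenotype including P-170 glycoprotein efflux pump expression. Cytotoxicity expressed as IC50.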

[2] = Cytotoxicity against drug-sensitive human KB-3-1 cells by MTS/PMS assay
[3] = Resistance index, ratio for IC50 for multidrug-resistant human KBV1 cells to IC50 for drug-sensitive human KB-3-1 cells

Row | Compound | IC50 [1] [nM] | IC50 [2] [nM] | Ratio IC50 [3]
1 | COc1ccc(C2=C(c3ccc(OC)c(OC)c3)C[C@H]3CCCN3C2)cc1 | 2440 | 2630 | –
2 | COc1ccc(C2=C(c3ccc(O)cc3)CN3CCC[C@@H]3C2)cc1OC | 425 | 403 | –
3 | COc1cc2c3c(c4ccc(O)cc4c2cc1OC)CN1CCC[C@@H]1C3 | 10 | 7 | –
4 | COc1cc2c(cc1O)c1c(c3cc(OC)c(OC)cc32)C[C@H]2CCCN2C1 | 17 | 15 | –
5 | COc1cc2c3c(c4ccc(OC)c(OC)c4c2cc1OC)C[C@@H]1CCCN1C3 | 54 | 43 | –
6 | COc1ccc2c3c(c4cc(OC)c(OC)cc4c2c1)C[C@H]1CCCN1C3 [(-)-ANTOFINE] | 14 | 16 | –
7 | COC(=O)c1ccccc1-c1c2ccc(=N)cc-2oc2cc(N)ccc12.Cl [RHODAMINE123] | > 500000 | 2200 | >225
8 | COc1cc2c3c(c4cc(OC)c(OC)cc4c2cc1OC)CN1CCC[C@@H]1C3 [TYLOPHORINE] | 173 | 214 | –
9 | CC[C@]1(O)C[C@@H]2CN(CCc3c([nH]c4ccccc34)[C@@](C(=O)OC)(c3cc4c(cc3OC)N(C)[C@H]3[C@@](O)(C(=O)OC)[C@H](OC(C)=O)[C@]5(CC)C=CCN6CC[C@]43[C@@H]65)C2)C1 [VINBLASTINE] | – | – | 210
